# Assays:
# HepG2 [1] = assay: Percent reduction of fatty acid synthesis in human hepatoma cell line HepG2 at 300 uM concentration; format: functional; parameters: scale not given: the % may be the effect or the level left
# Method in brief: (§1)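 HepG2 cells were grown in DMEM with Hepes, bicarbonate, glutamine and 10% FCS to 80–90% confluence, then kept overnight serum-free. Vehicle or compound was added at the stated final concentration for 2.5 h. ³H2O (71 μCi/mmol) was present for the final 90 min. Synthesis rates came from ³H incorporated into cellular cholesterol or fatty acids, relative to vehicle control.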
# HepG2 [2] = assay: Percent control of ATP levels in human hepatoma cell line HepG2 at 1000 uM concentration; format: functional
# Method in brief: (§2)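 Serum-starved HepG2 cells (grown to 80–90% confluence in DMEM/10% FCS, then overnight without serum) were exposed to vehicle or compound at the stated final concentration for 2.5 h. Cellular ATP was then measured as a toxicity check and expressed as % of vehicle control.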
# HepG2 [3] = assay: Percent control of ATP levels in human hepatoma cell line HepG2 at 100 uM concentration; format: functional; method in brief: as §2
# HepG2 [4] = assay: Percent reduction of cholesterol synthesis in human hepatoma cell line HepG2 at 1000 uM concentration; format: functional; method in brief: as §1
# HepG2 [5] = assay: Percent reduction of cholesterol synthesis in human hepatoma cell line HepG2 at 300 uM concentration; format: functional; parameters: scale not given: the % may be the effect or the level left; method in brief: as §1
# HepG2 [6] = assay: Percent reduction of cholesterol synthesis in human hepatoma cell line, HepG2 at 100 uM concentration; format: functional; parameters: scale not given: the % may be the effect or the level left; method in brief: as §1
# HepG2 [7] = assay: Percent reduction of fatty acid synthesis in human hepatoma cell line HepG2 at 1000 uM concentration; format: functional; method in brief: as §1
# HepG2 [8] = assay: Percent reduction of fatty acid synthesis in human hepatoma cell line HepG2 at 100 uM concentration; format: functional; parameters: scale not given: the % may be the effect or the level left; method in brief: as §1
# HepG2 [9] = assay: Percent control of ATP levels in human hepatoma cell line HepG2 at 300 uM concentration; format: functional; method in brief: as §2
# HepG2 [10] = assay: Percent control of ATP levels in human hepatoma cell line, HepG2 at 1000 uM concentration; format: functional; method in brief: as §2
# HepG2 [11] = assay: Percent control of ATP levels in human hepatoma cell line, HepG2 at 100 uM concentration; format: functional; method in brief: as §2
# ATP-citrate synthase = biological target: T1, ATP-citrate synthase (Rattus norvegicus, UniProt P16638); assay: Inhibition of recombinant ATP-Citrate Lyase activity as […] dehydrogenase catalyzed reduction of oxaloacetate by NADH; details: in the assay text read “purified rat ATP-Citrate Lyase” for “recombinant ATP-Citrate Lyase”
# T1 sequence (P16638 whole entry): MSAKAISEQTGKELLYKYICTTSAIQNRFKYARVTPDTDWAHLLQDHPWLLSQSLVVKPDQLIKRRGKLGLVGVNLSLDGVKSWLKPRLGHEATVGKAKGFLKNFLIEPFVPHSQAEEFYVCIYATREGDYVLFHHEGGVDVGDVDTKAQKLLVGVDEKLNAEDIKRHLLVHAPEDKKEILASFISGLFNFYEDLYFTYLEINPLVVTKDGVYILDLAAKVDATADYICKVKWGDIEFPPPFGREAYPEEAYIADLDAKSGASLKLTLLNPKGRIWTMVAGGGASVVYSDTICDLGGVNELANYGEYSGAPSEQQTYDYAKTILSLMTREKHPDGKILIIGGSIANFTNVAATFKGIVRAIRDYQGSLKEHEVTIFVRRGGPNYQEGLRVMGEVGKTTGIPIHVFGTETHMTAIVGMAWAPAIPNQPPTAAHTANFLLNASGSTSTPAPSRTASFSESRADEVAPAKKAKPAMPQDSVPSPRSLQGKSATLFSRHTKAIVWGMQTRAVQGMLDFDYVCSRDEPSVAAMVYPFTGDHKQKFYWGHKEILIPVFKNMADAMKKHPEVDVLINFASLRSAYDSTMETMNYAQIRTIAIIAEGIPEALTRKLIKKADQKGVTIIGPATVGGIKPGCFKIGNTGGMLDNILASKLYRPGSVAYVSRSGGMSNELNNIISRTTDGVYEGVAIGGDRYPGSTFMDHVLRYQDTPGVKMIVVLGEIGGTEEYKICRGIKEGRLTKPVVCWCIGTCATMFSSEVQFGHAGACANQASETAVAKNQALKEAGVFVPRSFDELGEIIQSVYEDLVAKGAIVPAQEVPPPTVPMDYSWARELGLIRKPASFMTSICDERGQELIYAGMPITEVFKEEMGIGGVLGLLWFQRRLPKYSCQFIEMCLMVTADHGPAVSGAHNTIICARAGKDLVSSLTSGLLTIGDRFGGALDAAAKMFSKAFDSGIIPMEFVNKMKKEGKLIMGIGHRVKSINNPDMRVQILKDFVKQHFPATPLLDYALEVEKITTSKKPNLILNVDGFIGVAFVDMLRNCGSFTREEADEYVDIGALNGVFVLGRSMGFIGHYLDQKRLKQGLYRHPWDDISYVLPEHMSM
# Method in brief: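 Purified rat ACL or recombinant human ACL was assayed by coupling oxaloacetate formation to malate dehydrogenase reduction with NADH. Buffer: Tris 100 mM pH 8.0, MgCl2 10 mM, KCl 10 mM, DTT 10 mM, plus ATP and NADH. CoA was 200 μM, and citrate was added to 100 μM (its Km) to start the reaction. A340 decrease was followed over 20 min. Ki came from fitting v = Vmax/(2 + [I]/Ki), assuming citrate-competitive inhibition.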
# HepG2 [12] = assay: Percent reduction of fatty acid synthesis in human hepatoma cell line HepG2 at 20 uM concentration; format: functional; parameters: scale not given: the % may be the effect or the level left; method in brief: as §1
# HepG2 [13] = assay: Percent control of ATP levels in human hepatoma cell line HepG2 at […] uM concentration; format: functional
# HepG2 [14] = assay: Percent control of ATP levels in human hepatoma cell line HepG2 at 20 uM concentration; format: functional; method in brief: as §2
# HepG2 [15] = assay: Percent reduction of cholesterol synthesis in human hepatoma cell line HepG2 at 20 uM concentration; format: functional; parameters: scale not given: the % may be the effect or the level left; method in brief: as §1
# HepG2 [16] = assay: Percent control of ATP levels in human hepatoma cell line HepG2 at 10 uM concentration; format: functional; method in brief: as §2
# HepG2 [17] = assay: Percent control of ATP levels in human hepatoma cell line HepG2 at 30 uM concentration; format: functional; method in brief: as §2
# HepG2 [18] = assay: Percent reduction of cholesterol synthesis in human hepatoma cell line HepG2 at 100 uM concentration; format: functional; parameters: scale not given: the % may be the effect or the level left; method in brief: as §1
compound,measurement,setting,value
O=C(O)C[C@@](O)(C(=O)O)[C@H](O)C(=O)O,Control,HepG2 [1],79%
same,Control,HepG2 [2],104%
same,Control,HepG2 [3],100%
same,Cholesterol synthesis (% of vehicle control),HepG2 [4],15%
same,Control,HepG2 [5],40%
same,Control,HepG2 [6],110%
same,Fatty acid synthesis (% of vehicle control),HepG2 [7],57%
same,Control,HepG2 [8],87%
same,Control,HepG2 [9],103%
CC(=O)OCOC(=O)CC(O)(CSCCCCCCc1ccc(Cl)cc1Cl)C(=O)OCOC(C)=O (stereo unspecified),Control,HepG2 [10],60%
same,Control,HepG2 [11],111%
same,Cholesterol synthesis (% of vehicle control),HepG2 [4],13%
same,Fatty acid synthesis (% of vehicle control),HepG2 [7],16%
same,Control,HepG2 [8],100%
O=C(O)CC(O)(CSCCCCCc1ccc(Cl)cc1Cl)C(=O)O (stereo unspecified),Ki,ATP-citrate synthase,6.8 µM
same,Control,HepG2 [12],96%
same,Control,HepG2 [13],84%
same,Control,HepG2 [14],102%
same,Cholesterol synthesis (% of vehicle control),HepG2 [4],14%
same,Control,HepG2 [15],104%
same,Fatty acid synthesis (% of vehicle control),HepG2 [7],16%
CCOC(=O)CC(O)(CSCCCCCCc1ccc(Cl)cc1Cl)C(=O)OCC (stereo unspecified),Control,HepG2 [3],81%
same,Control,HepG2 [16],91%
same,Control,HepG2 [17],86%
same,Control,HepG2 [18],3%
same,Control,HepG2 [8],6%

# Source: ChEMBL document CHEMBL1129688, “ATP-citrate lyase as a target for hypolipidemic intervention. Design and synthesis of 2-substituted butanedioic acids as novel, potent inhibitors of the enzyme” (J Med Chem, 1996)
